What was measured:
[1] = Compound tested for solubility measured in 3% ethanol:water or in 3% methanol:water; NS is not soluble; format: ADME; details: buffer
[2] = molecular target: Nitric oxide synthase 1 (Rattus norvegicus) (UniProt P29476); experiment: Neuronal subtype of Neuronal nitric oxide synthase (nNOS) activity tested on Rat Striatal neurones at the concentration of 10e-11 (M)
Method in brief: (§1)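 Rat striatal crude homogenate (supernatant after 1000g, 5 min) as nNOS source. L-[3H]-arginine to L-[3H]-citrulline conversion: 10 µM L-arginine plus 50 nM tracer, H4biopterin, FAD, 0.1 mM CaCl2, pH 7.6. Compounds added over 10 pM–1 mM. Started with NADPH (0.75 mM final), 30 min at 37 °C. Blank omits NADPH. Activity expressed as % of untreated samples. Three experiments in triplicate, four striata each.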

[3] = molecular target: Nitric oxide synthase 1 (Rattus norvegicus) (UniProt P29476); experiment: Neuronal subtype of Neuronal nitric oxide synthase (nNOS) activity tested on Rat Striatal neurones at the concentration of 10e-9 (M); method in brief: as §1
[4] = molecular target: Nitric oxide synthase 1 (Rattus norvegicus) (UniProt P29476); experiment: Neuronal subtype of Neuronal nitric oxide synthase (nNOS) activity tested on Rat Striatal neurones at the concentration of 10e-7 (M); method in brief: as §1
[5] = molecular target: Nitric oxide synthase 1 (Rattus norvegicus) (UniProt P29476); experiment: Neuronal subtype of Neuronal nitric oxide synthase (nNOS) activity tested on Rat Striatal neurones at the concentration of 0(M); method in brief: as §1
[6] = molecular target: Nitric oxide synthase 1 (Rattus norvegicus) (UniProt P29476); experiment: Neuronal subtype of Neuronal nitric oxide synthase (nNOS) activity tested on Rat Striatal neurones at the concentration of 10e-5 (M); method in brief: as §1
[7] = molecular target: Nitric oxide synthase 1 (Rattus norvegicus) (UniProt P29476); experiment: Neuronal subtype of Neuronal nitric oxide synthase (nNOS) activity tested on Rat Striatal neurones at the concentration of 10e-3 (M); method in brief: as §1
Nitric oxide synthase 1 = Nitric oxide synthase 1 (Rattus norvegicus, UniProt P29476); experiment: 50% inhibitory concentration against Neuronal nitric oxide synthase (nNOS) activity; method in brief: as §1
Nitric oxide synthase 1, sequence (P29476 whole entry): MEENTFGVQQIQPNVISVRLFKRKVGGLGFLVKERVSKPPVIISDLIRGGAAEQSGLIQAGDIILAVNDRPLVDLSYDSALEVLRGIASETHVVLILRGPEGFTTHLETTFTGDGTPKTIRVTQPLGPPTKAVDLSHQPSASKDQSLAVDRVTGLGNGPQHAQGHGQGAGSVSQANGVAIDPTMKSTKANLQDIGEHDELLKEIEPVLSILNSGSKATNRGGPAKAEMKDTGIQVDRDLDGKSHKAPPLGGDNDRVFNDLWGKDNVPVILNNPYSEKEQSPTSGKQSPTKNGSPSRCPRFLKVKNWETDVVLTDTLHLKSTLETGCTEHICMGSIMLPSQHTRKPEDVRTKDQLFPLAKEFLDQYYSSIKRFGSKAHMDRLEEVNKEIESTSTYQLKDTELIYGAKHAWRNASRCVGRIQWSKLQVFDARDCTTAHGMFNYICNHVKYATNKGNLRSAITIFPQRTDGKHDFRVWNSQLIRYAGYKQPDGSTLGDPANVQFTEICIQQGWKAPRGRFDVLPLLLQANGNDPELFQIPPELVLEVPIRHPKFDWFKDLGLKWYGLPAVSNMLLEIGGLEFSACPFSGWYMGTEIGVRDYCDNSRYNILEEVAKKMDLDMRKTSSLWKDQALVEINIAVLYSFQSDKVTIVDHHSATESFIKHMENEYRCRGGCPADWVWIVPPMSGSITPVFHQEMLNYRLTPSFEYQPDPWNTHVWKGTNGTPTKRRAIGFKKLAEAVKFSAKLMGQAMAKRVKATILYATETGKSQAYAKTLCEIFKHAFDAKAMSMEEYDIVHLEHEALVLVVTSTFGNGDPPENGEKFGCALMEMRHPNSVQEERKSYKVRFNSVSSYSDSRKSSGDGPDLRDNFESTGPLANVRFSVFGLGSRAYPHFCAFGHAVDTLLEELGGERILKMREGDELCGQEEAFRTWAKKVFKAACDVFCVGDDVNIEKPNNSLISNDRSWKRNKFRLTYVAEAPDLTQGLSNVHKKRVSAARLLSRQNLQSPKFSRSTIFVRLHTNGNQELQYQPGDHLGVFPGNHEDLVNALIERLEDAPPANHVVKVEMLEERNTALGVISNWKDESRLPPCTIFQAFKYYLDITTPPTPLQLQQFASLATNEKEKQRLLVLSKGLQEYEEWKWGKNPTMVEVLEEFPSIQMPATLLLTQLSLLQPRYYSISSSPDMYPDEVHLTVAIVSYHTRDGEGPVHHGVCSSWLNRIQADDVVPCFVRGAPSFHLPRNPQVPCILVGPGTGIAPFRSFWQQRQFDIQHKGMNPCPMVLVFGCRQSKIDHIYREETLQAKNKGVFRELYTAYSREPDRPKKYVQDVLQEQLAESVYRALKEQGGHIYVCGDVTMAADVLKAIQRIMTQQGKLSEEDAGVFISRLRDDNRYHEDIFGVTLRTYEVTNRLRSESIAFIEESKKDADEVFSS

Nitric oxide synthase 1 (Rattus norvegicus), sequence (P29476 whole entry): as above

Row | SMILES | NS [1] | nNOS activity [2] | nNOS activity [3] | nNOS activity [4] | nNOS activity [5] | nNOS activity [6] | nNOS activity [7] | also measured
1 | CCCC(=O)NC(CCC(=O)c1ccccc1)(C(=O)OCC)C(=O)OCC | Insoluble | – | – | – | – | – | – | –
2 | CCCC(=O)NC(CC(=O)c1cccc(OC)c1)C(=O)O (stereo not given) | – | 99.9% | 101% | 101% | 100% | 99.7% | 105% | –
3 | CCCC(=O)NC(CC(=O)c1cc(OC)ccc1N)C(=O)O (stereo not given) | – | 85.8% | 82.1% | 77.3% | 100% | 67.4% | 55% | IC50 (Nitric oxide synthase 1): > 1000 µM
4 | COc1cccc(C(=O)CC(NC(C)=O)C(=O)O)c1 (stereo not given) | – | 92.7% | 100% | 87.2% | 100% | 103% | 95.7% | –
5 | CCCC(=O)NC(C(=O)OCC)(C(=O)OCC)C(C)C(=O)c1ccccc1 (stereo not given) | Insoluble | – | – | – | – | – | – | –
6 | COc1ccc(N)c(C(=O)CC(NC(C)=O)C(=O)O)c1 (stereo not given) [KYNURENIN] | – | 78.6% | 73.4% | 65.8% | 100% | 64% | 31.5% | IC50 (Nitric oxide synthase 1): 41 µM
7 | COc1ccc(NCc2ccccc2)c(C(=O)CC(NC(C)=O)C(=O)O)c1 (stereo not given) | – | 101% | 101% | 100% | 100% | 98.2% | 100% | –
8 | COc1ccc(N(C)C)c(C(=O)CC(NC(C)=O)C(=O)O)c1 (stereo not given) | – | 100% | 99.9% | 99.6% | 100% | 101% | 99% | –
9 | CCOC(=O)C(CC(=O)c1cccc([N+](=O)[O-])c1)(NC(=O)CC)C(=O)OCC | Insoluble | – | – | – | – | – | – | –

The next lines start with results.

Row | NS [1] | nNOS activity [2] | nNOS activity [3] | nNOS activity [4] | nNOS activity [5] | nNOS activity [6] | nNOS activity [7] | SMILES | also measured
10 | Insoluble | – | – | – | – | – | – | CCCC(=O)NC(CC(=O)c1cc(OC)ccc1N)(C(=O)OCC)C(=O)OCC | –
11 | Insoluble | – | – | – | – | – | – | CCOC(=O)C(CC(=O)c1cccc(OC)c1)(NC(=O)C1CC1)C(=O)OCC | –
12 | Insoluble | – | – | – | – | – | – | C/C=C/C(=O)NC(CC(=O)c1cccc(OC)c1)(C(=O)OCC)C(=O)OCC | –
13 | Insoluble | – | – | – | – | – | – | CCOC(=O)C(CC(=O)c1cccc([N+](=O)[O-])c1)(NC(C)=O)C(=O)OCC | –
14 | Insoluble | – | – | – | – | – | – | CCOC(=O)C(CC(=O)c1cccc(OC)c1)(NC(=O)c1ccccc1)C(=O)OCC | –
15 | Insoluble | – | – | – | – | – | – | CCCC(=O)NC(CC(=O)c1cccc(OC)c1)(C(=O)OCC)C(=O)OCC | –
16 | Insoluble | – | – | – | – | – | – | CCOC(=O)C(CC(=O)c1cc(OC)ccc1NCc1ccccc1)(NC(C)=O)C(=O)OCC | –
17 | Insoluble | – | – | – | – | – | – | CCOC(=O)C(CC(=O)c1cccc(OC)c1)(NC(=O)C1CCCCC1)C(=O)OCC | –
18 | Insoluble | – | – | – | – | – | – | CCOC(=O)C(CC(=O)c1cc(OC)ccc1N(C)C)(NC(C)=O)C(=O)OCC | –
